IC50 data for 12 molecules are collected here from ChEMBL document CHEMBL1240471, “Synthesis and anticancer activity of chromone-based analogs of lavendustin A” (Eur J Med Chem, 2010).

What all share (type): functional, cell-based
One experiment deals with KB. Briefly: Growth inhibition of human KB cells after 72 hrs by SRB assay. In outline: (§1)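 Cells were seeded at 5 × 10³ cells/well in 96-well plates. Various sample concentrations were added in triplicate, and plates were incubated for 72 h at 37 °C in 5% CO₂. Optical density was read at 520 nm. GI₅₀ was taken as the concentration inhibiting cell growth by 50%.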
A general note: In SRB staining, fixed cells bind dye roughly in proportion to their protein.

Another experiment relates to A549. Briefly: Growth inhibition of human A549 cells after 72 hrs by SRB assay. Particulars: A549, 72 h. In outline: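 A-549 cells were seeded at 2 × 10³ cells/well. Various sample concentrations were tested in triplicate over 72 h at 37 °C under 5% CO₂. Absorbance was read at 520 nm. GI₅₀ was assigned as the concentration giving 50% growth inhibition.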
A further experiment concerns SK-MEL-2. The experiment is described as follows: Growth inhibition of human SK-MEL-2 cells after 72 hrs by SRB assay. Particulars: SK-MEL-2, 72 h. In outline:
as §1

In the next experiment the test system is HCT-15. The experiment is described as follows: Growth inhibition of human HCT15 cells after 72 hrs by SRB assay. The note with it: HCT-15, 72 h. In outline:
as §1

The test system of another experiment is A-431. Briefly: Growth inhibition of human A431 cells after 72 hrs by SRB assay. Particulars: A-431, 72 h. A digest of the protocol: as §1
For a further experiment, the system named is SK-OV-3. The experiment is described as follows: Growth inhibition of human SKOV3 cells after 72 hrs by SRB assay. The note with it: SK-OV-3, 72 h.

Converted amounts (≈) assume the structure as drawn. Some results are limits rather than exact numbers.

Usually IC50 stands for the concentration that inhibits the measured activity by half. Take `COc1ccc(CN(CCc2ccccc2)Cc2c(O)ccc3c(=O)cc(/C=C/c4ccccc4)oc23)cc1`: the IC50 in the experiment on KB is 35 µg/mL (≈ 67.6 µM); in the experiment on A549 it was 17.9 µg/mL (≈ 34.6 µM); with SK-MEL-2, over 100 µg/mL; in the experiment on HCT-15, 49.4 µg/mL (≈ 95.4 µM).

Regarding `COc1ccc(CCN(Cc2ccccc2)Cc2c(O)ccc3c(=O)cc(C)oc23)cc1OC`, the IC50 in the experiment on KB was 24.3 µg/mL (≈ 53 µM); in the experiment on A-431, over 100 µg/mL; in the experiment with A549 it was 26.1 µg/mL (≈ 56.8 µM); in the experiment with SK-MEL-2 it was 21.9 µg/mL (≈ 47.6 µM); in the experiment with SK-OV-3, 41.7 µg/mL (≈ 90.7 µM); with HCT-15 it was 31.5 µg/mL (≈ 68.5 µM).

Turning to `Cc1cc(=O)c2ccc(O)c(CN(CCc3ccccc3)Cc3ccccc3)c2o1`, the IC50 stood at 14.5 µg/mL (≈ 36.3 µM) in the experiment with KB; 18.5 µg/mL (≈ 46.3 µM) in the experiment with A-431; 12.3 µg/mL (≈ 30.9 µM) in the experiment on A549; 17.4 µg/mL (≈ 43.5 µM) with SK-MEL-2; 21.6 µg/mL (≈ 54 µM) in the experiment on SK-OV-3; 11.7 µg/mL (≈ 29.3 µM) in the experiment on HCT-15.

Regarding `Cc1cc(=O)c2ccc(O)c(CN(CCc3ccccc3)Cc3ccc([N+](=O)[O-])cc3)c2o1`, the IC50 in the experiment with KB is 10.8 µg/mL (≈ 24.4 µM); with A-431, 61 µg/mL (≈ 137 µM); in the experiment with A549, 9.92 µg/mL (≈ 22.3 µM); in the experiment with SK-MEL-2 it was 74.1 µg/mL (≈ 167 µM); in the experiment with SK-OV-3 it was over 100 µg/mL; in the experiment on HCT-15 it was 7.68 µg/mL (≈ 17.3 µM).

Take `COc1ccc(CN(Cc2ccc([N+](=O)[O-])cc2)Cc2c(O)ccc3c(=O)cc(C)oc23)cc1`: the IC50 was 24.4 µg/mL (≈ 53 µM) with KB; over 100 µg/mL with A-431; 24.5 µg/mL (≈ 53.1 µM) in the experiment with A549; over 100 µg/mL with SK-MEL-2; over 100 µg/mL in the experiment with SK-OV-3; 28.6 µg/mL (≈ 62.1 µM) with HCT-15.

Regarding `COc1ccc(CN(Cc2ccc(OC)cc2)Cc2c(O)ccc3c(=O)cc(C)oc23)cc1`, the IC50 is 17.8 µg/mL (≈ 39.9 µM) in the experiment on KB; 38.9 µg/mL (≈ 87.3 µM) in the experiment on A-431; 62.5 µg/mL (≈ 140 µM) with A549; 31.6 µg/mL (≈ 71 µM) in the experiment with SK-MEL-2; over 100 µg/mL in the experiment on SK-OV-3; 53.7 µg/mL (≈ 121 µM) in the experiment with HCT-15.

Turning to `CCN(Cc1ccc(OC)cc1)Cc1c(O)ccc2c(=O)cc(C)oc12`, the IC50 stood at 47.4 µg/mL (≈ 134 µM) in the experiment with KB; 41.9 µg/mL (≈ 119 µM) in the experiment with A-431; 38.7 µg/mL (≈ 110 µM) in the experiment with A549; 60.3 µg/mL (≈ 171 µM) with SK-MEL-2; 57.5 µg/mL (≈ 163 µM) in the experiment with SK-OV-3; 22.4 µg/mL (≈ 63.5 µM) in the experiment with HCT-15.

For the molecule `COc1ccc(CCN(Cc2ccccc2)Cc2c(O)ccc3c(=O)cc(C)oc23)cc1`, the IC50 came out at 16.1 µg/mL (≈ 37.4 µM) in the experiment on KB; 25.2 µg/mL (≈ 58.7 µM) with A-431; 16.6 µg/mL (≈ 38.7 µM) with A549; 19.9 µg/mL (≈ 46.4 µM) with SK-MEL-2; 65 µg/mL (≈ 151 µM) with SK-OV-3; 15.8 µg/mL (≈ 36.8 µM) with HCT-15.

As to `Cc1cc(=O)c2ccc(O)c(CN(Cc3ccccc3)Cc3ccccc3)c2o1`, the IC50 in the experiment with KB was found to be 15.1 µg/mL (≈ 39.2 µM); in the experiment with A-431, 19.5 µg/mL (≈ 50.6 µM); in the experiment on A549 it was 11.9 µg/mL (≈ 30.9 µM); in the experiment with SK-MEL-2, 17.8 µg/mL (≈ 46.1 µM); in the experiment on SK-OV-3, 19 µg/mL (≈ 49.2 µM); in the experiment on HCT-15 it was 11.3 µg/mL (≈ 29.4 µM).

Take `CCN(CCc1ccccc1)Cc1c(O)ccc2c(=O)cc(C)oc12`: the IC50 in the experiment on KB was 32.6 µg/mL (≈ 96.6 µM); in the experiment on A-431 it was over 100 µg/mL; in the experiment on A549, 32.7 µg/mL (≈ 96.8 µM); with SK-MEL-2, 57.5 µg/mL (≈ 171 µM); in the experiment with SK-OV-3 it was over 100 µg/mL; in the experiment on HCT-15, 43.2 µg/mL (≈ 128 µM).

In the case of `COc1ccc(CN(Cc2ccccc2)Cc2c(O)ccc3c(=O)cc(C)oc23)cc1`, the IC50 in the experiment on KB came to 42.7 µg/mL (≈ 103 µM); in the experiment with A-431, 44.7 µg/mL (≈ 108 µM); in the experiment with A549 it was 14.1 µg/mL (≈ 34 µM); in the experiment on SK-MEL-2 it was 78.6 µg/mL (≈ 189 µM); in the experiment with SK-OV-3 it was 24.5 µg/mL (≈ 59.1 µM); in the experiment with HCT-15, 10.7 µg/mL (≈ 25.8 µM).

Regarding `COc1ccc(CN(Cc2ccc3ccccc3c2)Cc2c(O)ccc3c(=O)cc(C)oc23)cc1`, the IC50 in the experiment with KB is 17.6 µg/mL (≈ 37.8 µM); in the experiment with A-431, 16.4 µg/mL (≈ 35.2 µM); with A549 it was 6.01 µg/mL (≈ 12.9 µM); in the experiment on SK-MEL-2, over 100 µg/mL; in the experiment with SK-OV-3, over 100 µg/mL; in the experiment on HCT-15, 6.89 µg/mL (≈ 14.8 µM).
